Article PMC12236005 (Journal of Nanobiotechnology, 2025)

How the values were obtained:
[1] = tested on: H2O2 treated H9c2 cells; assay: Intracellular ROS, DHE probe; format: cell-based; conditions: DHE staining, 4 h treatment, n = 5
Summary of the method: (§1)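 H9c2 cells cultured 24 h, then exposed to test compound for 4 h. Stained with a fluorescent probe: DHE for ROS, O38 for NO. Fluorescence microscopy, with mean fluorescence intensity taken per image. n = 5.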

[2] = tested on: HUVECs; assay: HUVEC migration; format: cell-based, human; conditions: H2O2 treated; scratch assay 24 h and Transwell assay 8 h; n = 5
Summary of the method: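 Two formats. Scratch: HUVECs pre-stained with green fluorescent dye and grown to a confluent monolayer. Gap scratched with a pipette tip, then fresh medium with test compound added. Fluorescence images at 0 and 24 h give the percentage of wound area healed. Transwell: 8.0-µm pores, 8 × 10^4 cells in serum-free medium above, 10% FBS medium with test compound below, 8 h. Migrated cells stained with 0.1% crystal violet and counted in five random fields. n = 5.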

[3] = tested on: H2O2-treated H9c2 cells; assay: Mitochondria-related cell injury probes; format: cell-based; conditions: 6 h treatment, n = 5; for mitochondrial membrane potential: JC-10 probe
Summary of the method: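 H9c2 cells were seeded and grown 24 h, then treated for 6 h and stained with JC-10. Fluorescence images were taken, and membrane potential was expressed as the ratio of red to green fluorescence intensity. n = 5.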

[4] = tested on: MI mice; format: in vivo, C57BL/6 mice
[5] = tested on: H2O2 treated H9c2 cells; assay: Intracellular ONOO-/RNS, O58 probe; format: cell-based; conditions: 4 h treatment, n = 5
Summary of the method: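 H9c2 cells (high-glucose DMEM, 10% FBS) were seeded and grown 24 h, then treated 4 h. Cells were stained with BBoxiProbe O58 for ONOO−, imaged by fluorescence microscopy, and mean fluorescence intensity was quantified. n = 5.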

[6] = tested on: H9c2 cells; assay: Apoptosis by flow cytometry, Annexin V-PI staining; format: cell-based; conditions: H9c2 + H2O2, 24 h treatment, n = 3
[7] = tested on: H2O2 treated H9c2 cells; assay: Intracellular NO, O38 probe; format: cell-based; conditions: 4 h treatment, n = 5
Summary of the method: as §1

[8] = tested on: H9c2 cells; assay: Cell protection under H2O2, CCK-8; format: cell-based; conditions: 10 µM equivalent of PBA or/and ISN, 500 µM H2O2, 24 h, n = 5
Summary of the method: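 H9c2 cells (high-glucose DMEM, 10% FBS) seeded at 5 × 10^3/well and grown 24 h. Medium then replaced with treatments at 10 µM PBA and/or ISN equivalent, followed by 500 µM H2O2, with PBS as control. After 24 h, cells were given fresh medium containing 10% CCK-8 for 4 h. Supernatant absorbance was read at 450 nm to calculate viability.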

[9] = tested on: HUVECs; assay: Western blotting of VEGF, p-eNOS, eNOS; format: cell-based, human; conditions: H2O2 treated HUVECs, immunoblot; n = 3
Summary of the method: (§2)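 Lysates from HUVECs or H9c2 cells were protein-quantified by BCA. Equal amounts were run on SDS-PAGE and transferred to PVDF. Membranes were blocked with 5% non-fat milk and probed with primary and secondary antibodies. Bands were detected by ECL chemiluminescence and quantified by densitometry. n = 3.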

[10] = tested on: HUVECs; assay: HUVEC survival under oxidative stress; format: cell-based, human; conditions: H2O2, calcein-AM/PI staining and CCK-8 assay; n = 5
Summary of the method: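 CCK-8: 5 × 10^3 cells/well plated 24 h, then medium with test compound (10 µM equivalent of PBA and/or ISN) and 500 µM H2O2 (PBS control). After 24 h, 10% CCK-8 for 4 h, absorbance at 450 nm. Live/dead: 1 × 10^5 cells/well plated 24 h, treated 24 h, calcein AM/PI stain 30 min, fluorescence imaging, dead/live ratio quantified. n = 5.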

[11] = tested on: HUVECs; assay: Intracellular ROS, NO and RNS probes in HUVECs; format: cell-based, human; conditions: H2O2 treated HUVECs, O38 probe; n = 5
Summary of the method: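 HUVECs (endothelial cell medium, 5% FBS plus growth supplements) were seeded and grown 24 h, then treated 4 h. Cells were stained with BBoxiProbe O38 for NO, imaged by fluorescence microscopy, and mean fluorescence intensity was quantified. Mean ± SEM, n = 5.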

[12] = ABTS assay; conditions: test kit; n = 3
[13] = In vivo distribution of Cy5.5-labeled PDCs; set-up: species or system mice
Summary of the method: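 Male C57BL/6 mice (10-week-old), sham or MI, received Cy5.5-labelled PDCs by tail-vein injection. A scrambled-peptide (non-targeting) conjugate served as control, and dye-labelled conjugates were normalised to equal fluorescence by UV-Vis. At 2 h and 6 h mice were euthanised. Hearts, lungs, livers, spleens and kidneys were imaged ex vivo and average radiance quantified.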

[14] = tested on: H9c2 cells; assay: Western blotting of oxidative stress, inflammation and apoptosis proteins; format: cell-based; conditions: H2O2 treated H9c2 cells, n = 3
Summary of the method: as §2

[15] = DLS and TEM of self-assembled nanoaggregates; format: physicochemical; conditions: self-assembly in aqueous solution; TEM images and DLS
[16] = tested on: H9c2 cells; assay: Mitochondria TEM and cellular ATP; format: cell-based
[17] = tested on: cells; assay: NO release from culture medium of cells, Griess assay; format: cell-based; conditions: PDCs 10 µM
Summary of the method: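 PDCs (10 µM) were incubated with cells pretreated with PBS or H2O2 for 24 h. NO in the culture medium was measured by Griess assay at 0 h and 24 h.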

[18] = tested on: HUVECs; assay: HUVEC tube formation assay; format: cell-based, human; conditions: H2O2-treated HUVECs on Matrigel, 6 h; n = 5
Summary of the method: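 HUVECs (2.5 × 10^4 per well) seeded on Matrigel-coated wells with test compound and incubated 6 h. Bright-field images from five random fields scored for tube length, branching length and junction number. n = 5.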

[19] = DPPH assay; conditions: PDCs 0-200 µM, DPPH 500 µM, 30 min in darkness, absorbance 517 nm; n = 3
Summary of the method: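 DPPH solution (500 µM before mixing) was combined with PDC solutions at 0, 5, 10, 25, 50, 100 and 200 µM and kept 30 min in darkness. Absorbance was read at 517 nm and scavenged DPPH calculated. Mean ± SEM, n = 3.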

[20] = immunofluorescence, 28 days after MI, n = 4

## OCc1ccc(O)cc1 [4-HBA, 4-hydroxybenzyl alcohol]
[1]
  intracellular ROS level: mitigate intracellular ROS in a concentration-dependent manner

## O=[N+]([O-])O[C@@H]1CO[C@H]2[C@@H]1OC[C@@H]2O [ISN, isosorbide mononitrate, reference compound]
[2]
  migration of HUVECs: barely promoted the H2O2-inhibited migration of HUVECs
[3]
  mitochondrial membrane potential: negligible influence on the restoration of mitochondrial membrane potential
[4]; DHE staining, day 1 after MI, i.v. 200 µg/kg equivalent of ISN, n = 4
  ROS in heart tissue: little effects on tissue abundance of ROS
[4]; O56 staining, day 1 after MI, i.v. 200 µg/kg equivalent of ISN, n = 4
  RNS in heart tissue: promoted vast generation of RNS
[4]; [20]
  angiogenesis in the border zone of infarct region (CD31+ capillaries, α-SMA+ arterioles): didn’t have any effects of neovascularization
[1]
  intracellular ROS level: did not change the level of ROS inside cells
[5]
  intracellular concentration of peroxynitrite (ONOO-) / RNS: dramatically elevated the intracellular concentration of peroxynitrite
[6]
  apoptosis percentage: 32.2%
[7]
  intracellular level of NO: significantly increased the intracellular level of NO
[8]
  viability of H9c2 challenged with H2O2: increased the loss of myocytes
[9]
  expression of VEGF and p-eNOS/eNOS ratio: nor did it reverse the downregulated expression of angiogenesis-related proteins

## CSTSMLKAC [CTP-PBA-ISN]
[10]
  bio-viability and apoptosis of HUVECs under oxidative stress: most effective in maintaining bio-viability and inhibiting apoptosis
[2]
  migration of HUVECs: migration to the level similar to those of H2O2-untreated control
[11]
  intracellular NO delivery: maximizing intracellular NO delivery
[3]; Fluo-4 AM staining
  cytoplasmic calcium level: reversed the abnormal elevation of cytoplasmic calcium level
[3]
  mitochondrial membrane potential: potently restored the cross-membrane potential of mitochondria
[3]; MitoSOX staining
  mitochondrial ROS: most effective in blocking the H2O2-induced overproduction of ROS in mitochondria
[12]
  ROS clearance, ABTS assay: dose-dependent manner
[13]; sham and MI animals, extended time after injections, n = 3
  accumulation in other organs: accumulated in the kidneys, livers, and lungs
[14]; immunoblot
  TNF-α and IL-6 protein expression: capably reversed such elevation
  intracellular expression of Nrf2, HO-1 and NQO-1: downregulated intracellular expression of Nrf2, HO-1 and NQO-1
[14]; western blotting
  expression of BAX, Caspase3 and Bcl-2: most effective in downregulation of apoptosis proteins (BAX, Caspase3) and upregulation of anti-apoptosis protein (Bcl-2)
[4]; Masson's trichrome, 28 days after MI, n = 4
  fibrotic area and infarct wall thickness: reduced fibrotic area and increased infarct wall thickness
[4]; TEM of tissue slices, 3 days after MI
  ultrastructure of myocardial mitochondria: ameliorated myocardial fiber rupture, mitochondrial damage and increased mitochondrial numbers
[4]; TUNEL staining, 3 days after MI, n = 4
  apoptosis cardiomyocytes in infarcted myocardial tissue: lowest number of apoptosis cardiomyocytes
[4]; WGA staining, 28 days after MI, n = 5
  cross-sectional area of cardiomyocytes: smaller cross-sectional area of cardiomyocytes
[4]; Western blot, 1 day after MI, n = 3
  OS proteins (NRF2, HO-1, NQO-1) and pro-inflammation cytokines (TNF-α, IL-6) in the heart: significant decrease
[4]; immunoblot, 3 days after MI, n = 3
  protein expressions of CS, IDH2 and OGDH in heart tissues: facilitated recovery of these downregulated mitochondria related rate-limiting enzymes
[4]; [20]
  angiogenesis in the border zone of infarct region (CD31+ capillaries, α-SMA+ arterioles): greatly promoted
  macrophage phenotype (CD86 / CD206): established a M2-dominant macroenvironment
[4]; n = 3
  infarct area: greatly reduced
[5]
  intracellular concentration of peroxynitrite (ONOO-) / RNS: did not increase the intracellular concentration of RNS
[15]
  diameter of spherical nanoaggregates: 47 ± 4 nm
[6]
  apoptosis percentage: 15.6%
[16]; H9c2 under H2O2, ATP assay kit, n = 3
  ATP content: increased ATP content
[16]; H9c2 under H2O2, TEM
  structure of mitochondria: preserved the normal structure of mitochondria
[7]
  intracellular level of NO: significantly increased the intracellular level of NO
[8]
  viability of H9c2 challenged with H2O2: potent preservation of cell survival
[9]
  expression of VEGF and p-eNOS/eNOS ratio: remarkably upregulated
[17]; cells treated with H2O2, 24 h
  NO concentration in culture medium: significantly increased NO concentration
[17]; cells without H2O2 treatment, 24 h
  NO release in culture medium: moderated NO release
[18]
  tube formation (pseudopod length, number of junction, degree of branch): facilitated recovery in pseudopod length, number of junction and degree of branch
[19]
  free radical clearance, DPPH assay: dose-dependent manner

## CSTSMLKAC [CTP-PBA]
[3]
  mitochondrial membrane potential: limited effects
[5]
  intracellular concentration of peroxynitrite (ONOO-) / RNS: downregulation of RNS inside cells
[6]
  apoptosis percentage: 20.3%
[8]
  viability of H9c2 challenged with H2O2: only partially restored the viability of H9c2

## CSTSMLKAC [Cy5.5-CTP-PBA-ISN]
[13]; MI mice, 2 h after injection via tail veins, ex vivo imaging
  fluorescent signal of infarcted hearts: bright fluorescent signal
